# RAD54 branch = blocks human RAD54 Holliday junction branch migration; Q92698; FAM/BHQ fluorescence; inhibition, % at 10.4 µM; hit rate 0.14% among 360,000; AID 602329;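 active = mean normalized replicate activity at least 40 and at least half of replicates scoring 40 or more; inconclusive = only one of the two criteria met; inactive = mean below 40 and under half of replicates reaching 40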;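 note: 0% = median of neutral control wells and 100% = median of positive control wells; inhibitors cause a drop in the FAM fluorescence signal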
# CAL PDZ FP-1 = human CAL PDZ-peptide interaction inhibition. purified CAL PDZ, TMR-peptide fluorescence polarization, 1 h. Q9HD26. hit rate 0.02% among 330,000. inhibition, % at 20 µM;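 active = highest replicate inhibition of at least 40%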;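 note: plate controls were DMSO neutral control wells for no effect and unlabeled competitor peptide control wells for full effect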
#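 Material – purified CerCALP PDZ construct · Detection – FP readout, S and P plane fluorescence · Measure – percent inhibition from loss of millipolarization · Controls – unlabelled peptide for full inhibition, DMSO wells as neutral · Probe or stimulus – TMR-labelled reporter peptide T*-PRC34 bound in PDZ groove · Times – 1 h at RT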
# ERp5 inh = inhibitors of human ERp5 | Q15084 | ERp5 insulin aggregation, absorbance 650 nm, 90 min | inhibition, % at 9.99 µM | hit rate 0.05% among 350,000 | AID 651711;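 active = mean replicate inhibition above about 25%, with every replicate also reaching it, limit read from the data, passing the limit was not always enough; inconclusive = only one of those two criteria met; inactive = neither criterion met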
# PDI inh = inhibitors of human protein disulfide isomerase. PDI insulin aggregation turbidity, A650, 90 min. inhibition, % at 10 µM. P07237. hit rate 0.052% among 350,000;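 active = mean inhibition across replicates of 30% or more, whatever share of single replicates reach that level; inconclusive = mean inhibition below 30% while every single replicate reaches 30%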
# Target sequence (P07237 whole entry, looked up): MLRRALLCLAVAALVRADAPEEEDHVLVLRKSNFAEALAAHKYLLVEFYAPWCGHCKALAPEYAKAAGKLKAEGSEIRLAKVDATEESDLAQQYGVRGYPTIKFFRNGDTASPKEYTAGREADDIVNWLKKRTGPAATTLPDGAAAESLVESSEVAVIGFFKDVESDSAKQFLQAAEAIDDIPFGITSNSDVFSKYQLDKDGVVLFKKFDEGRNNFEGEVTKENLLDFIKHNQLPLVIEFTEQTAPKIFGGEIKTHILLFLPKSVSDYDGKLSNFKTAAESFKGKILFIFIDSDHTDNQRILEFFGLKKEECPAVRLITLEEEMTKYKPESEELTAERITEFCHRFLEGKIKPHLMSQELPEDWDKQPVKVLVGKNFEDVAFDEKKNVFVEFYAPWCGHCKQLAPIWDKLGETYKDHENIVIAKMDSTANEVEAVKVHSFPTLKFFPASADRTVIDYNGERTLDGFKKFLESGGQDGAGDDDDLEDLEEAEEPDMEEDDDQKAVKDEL
# CAL PDZ FP-2 = inhibitors of human CAL PDZ peptide binding; inhibition, % at 24.9 µM; Q9HD26; purified CAL PDZ, TMR-peptide fluorescence polarization, 1 h; hit rate 0.92% among 300,000;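 active = mean inhibition of at least 30% with at least half of replicates also reaching 30%; inconclusive = no clear call, values can overlap the other calls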;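 note: 0% = DMSO neutral control and 100% = excess unlabeled competitor peptide PRC23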
# RAD52 inh = RAD52 (human) annealing inhibition; P43351; hit rate 0.46% among 360,000; inhibition, % at 18.7 µM; recombinant RAD52 DNA annealing, FRET fluorescence; AID 651710;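 active = every replicate showing at least 50% inhibition; inconclusive = mean inhibition at least 50% but not in every replicate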
# Rad54 DNA ctr = DNA binding artifact in Rad54 counter-screen; Acridine orange-DNA displacement, fluorescence polarization, 20 min; shares compounds with RAD54 branch; hit rate 8% among 460; AC50, µM (series often up to 35 µM), inactives show top-dose activity change, negative = DNA binding;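 active = signal drop giving an AC50 within twice the top valid tested concentration of each sample, actives reach about 35 µM in these data; inactive = activity opposite to expected, plus the rest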;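 note: polarization loss reports compound binding to salmon sperm DNA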
# RAD52 DNA ctr = counter-screen for RAD52 inhibitors: DNA binding compounds; shares compounds with RAD52 inh; Salmon sperm DNA/acridine orange FP displacement; AC50, µM; hit rate 8% among 1,000; AID 652128;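 active = fitted half-maximal concentration for signal loss at or below twice the highest dose tested, in every separate run, actives reach about 64 µM in these data; inconclusive = runs disagree, or flat partial signal loss, or poor fit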
# Starred values were filed as active, the others as inactive; i = inactive; ? = inconclusive; . = no result shown. Only some compounds are listed: those with a hit (about 1% of all), similar ones and a draw of the others.
SMILES,RAD54 branch,CAL PDZ FP-1,ERp5 inh,PDI inh,CAL PDZ FP-2,RAD52 inh,Rad54 DNA ctr,others
CCC(=O)N[C@H]1C=C[C@@H](CC(=O)NCc2ccccc2OC)O[C@@H]1CO,-11.5,.,0.0,.,.,14.3,.,
Cc1cc2ccc3ccccc3c2cc1CN(C)C,51.9*,-1.8,5.2,4.4,.,41.9,-14.1%,
CC(=O)/C(N=Nc1cccc(C(F)(F)F)c1)=C(\C)O,.,-1.2,-2.4,-0.5,-9.2,-17.5,.,
CN1CCCCN2[C@H](CO)[C@H](c3ccc(-c4ccccc4)cc3)[C@H]2C1,2.7,.,0.8,.,.,8.7,.,
CN1CCc2c(sc(NC(=O)c3ccc4ccccc4c3)c2C(N)=O)C1,?,-2.8,.,-5.5,0.5,.,.,
Cc1ccc(Nc2cc(C)nc3c(C)cccc23)cc1,?,-3.4,3.8,-6.3,-2.8,10.0,-5.7%,
CC(=O)c1ccc(S(=O)(=O)N2CCn3cccc3C2C)cc1 (centres undefined),2.6,-0.6,9.4,-5.5,1.4,-41.2,.,
COc1ccc(Nc2nc(NCC3CCCO3)c3ccccc3n2)c(OC)c1 (centres undefined),?,3.1,-6.2,-4.4,4.6,54.1*,4.9%,RAD52 DNA ctr=i
O=C1CNC(=S)N1c1nc(-c2ccccc2)cs1,.,-1.7,-1.1,-2.9,3.6,-2.5,.,
COc1cc(C)c2sc3ccccc3c(=O)c2c1NCCN(C)C,92.8*,.,16.2,-1.4,.,94.5*,9.33µM*,RAD52 DNA ctr=17.5µM*
Cc1c(O)c(CN(C)C)cc2c1oc(=O)c1ccccc12,?,1.1,-6.8,17.8,-7.8,25.7,7.5%,
CN1CCN(c2nc(-c3ccccn3)nc3ccccc23)CC1,?,-0.8,.,0.2,-0.2,.,8.8%,
COc1ccccc1C(=O)/C=C/c1ccc(N2CCCCC2)c([N+](=O)[O-])c1,-0.7,-0.5,-7.0,-6.4,-1.4,-4.9,.,
O=C(NCc1ccncc1)C1CCC(=O)N(CCc2ccc(Cl)cc2)C1 (centres undefined),-5.2,-0.9,7.0,1.5,-6.7,-5.1,.,
CCN(CC)CC(O)c1ccc2ccc3ccc(O)cc3c2c1 (centres undefined),68.2*,1.1,-6.1,-2.1,-2.6,71.6*,-7.5%,RAD52 DNA ctr=i
O=C(NN1CCOCC1)c1cc(-c2ccccc2)nc2ccccc12,-6.1,-1.2,.,-0.9,-1.0,.,.,
CO[C@@H]1CN(C)C(=O)c2ccc(NC(=O)c3cnccn3)cc2OC[C@@H](C)N(CCc2ccccc2)C[C@H]1C,2.8,.,-1.1,.,.,-33.3,.,
O=C(C[C@H]1C=C[C@H](NC(=O)CN2CCOCC2)[C@@H](CO)O1)NCCc1ccncc1,.,.,6.1,.,.,-4.1,.,
C[C@H]1CN([C@@H](C)CO)C(=O)Cc2cc(NS(C)(=O)=O)ccc2O[C@@H]1CN(C)C(=O)NC1CCCCC1,2.1,.,1.0,.,.,2.7,.,
Cc1cc(C)c2c(c1)c1nnc(SCCN3CCCCC3)nc1n2C,73.1*,-2.1,3.5,-0.8,-4.0,85.5*,7.4%,RAD52 DNA ctr=i
CCNC(=O)C[C@@H]1CC[C@H]2[C@H](COc3ccc(NC(=O)Nc4ccc(C)cc4)cc3C(=O)N2C)O1,-0.3,.,3.5,.,.,2.2,.,
CCN1CCN(c2nc(N)c([N+](=O)[O-])c(Nc3cccc(C)c3)n2)CC1,?,-2.7,-1.5,-14.0,-2.3,-17.4,-7.9%,
CN(Cc1ccc(Cl)s1)C(=O)CNC(=O)CNC(=O)c1ccc(Cl)cc1Cl,-4.3,-3.6,-3.4,5.7,-4.5,-16.5,.,
Cc1ccc2c(c1)c1c3n2CCN(CC(N)=O)C3CCC1 (centres undefined),4.1,0.9,3.5,9.7,-1.8,-7.1,.,
CCC(C)c1ccc(N(CC(=O)NC(C)(C)C)C(=O)CNC(=O)c2cccs2)cc1 (centres undefined),0.7,-1.0,0.7,-0.3,31.7*,3.6,.,
SMILES,RAD54 branch,CAL PDZ FP-1,ERp5 inh,PDI inh,CAL PDZ FP-2,RAD52 inh,Rad54 DNA ctr,others
Cc1sc(NC(=O)c2ccco2)c(C(c2cccnc2)N2CCC(C)CC2)c1C (centres undefined),-2.6,-0.3,.,-1.5,42.8*,.,.,
CCOC(=O)c1c(C)n(-c2ccc(OC)cc2)c2ccc(O)c(CN(C)C)c12,?,-3.2,-5.9,-7.5,-3.9,43.5,10.8%,
COc1ccccc1Nc1nc(NCCCN(C)C)nc(N)c1[N+](=O)[O-],77.0*,0.2,-1.7,-3.2,-9.3,94.7*,-19.3%,RAD52 DNA ctr=i
COc1ccc(Nc2cc(C)nc3ccccc23)cc1,35.1,-2.2,3.5,-3.1,-6.6,17.5,.,
COc1ccc(N2CCN(C(=S)Nc3cc(C)cc(C)c3)CC2)cc1,0.8,-2.0,.,-7.9,-0.2,.,.,
NC(c1ccccc1)c1csc(Nc2ccc(C(=O)NCCO)cc2)n1 (centres undefined),8.9,.,0.2,0.5,.,21.3,.,
CC1=C(C(=O)c2ccccc2)C(c2cccc([N+](=O)[O-])c2)NC(=S)N1 (centres undefined),.,0.5,-3.1,-0.3,5.8,-23.2,.,
CN(C)CCCNc1nc2cc(-c3ccccc3)sc2c(=O)n1C,?,.,4.5,-4.9,.,53.5*,-15.5%,RAD52 DNA ctr=i
COc1ccccc1NC(=O)CNC(=O)c1ccccc1,51.7*,0.7,.,0.7,.,.,-13.6%,
CCN(CC)CC(O)Cn1c2ccccc2c2ccccc21 (centres undefined),12.5,-2.4,.,-7.3,3.1,.,.,
CN(C)CCCNc1nc2cc(-c3ccc(F)cc3)sc2c(=O)n1C,69.7*,.,0.4,-37.5,.,71.3*,-14.1%,RAD52 DNA ctr=i
COc1ccccc1NC(=O)Cn1nnc2sc3c(c2c1=O)CC(C)(C)OC3,?,.,0.6,-3.3,.,-22.9,-17.0%,
CN(C)CCNC(=O)c1cc2c(=O)n(C)c3ccccc3c2n1C,77.7*,-0.3,3.9,.,-0.5,41.8,i,
CNC(=O)C1=C(C)Nc2nc3ccccc3n2C1c1ccc(F)cc1 (centres undefined),0.3,-2.7,-0.8,1.6,-1.9,-3.2,.,
C[C@@H]1CCCCO[C@H](CN(C)C(=O)c2ccccc2)[C@@H](C)CN([C@H](C)CO)C(=O)c2cc(NC(=O)Nc3ccccc3)ccc2O1,3.9,.,-0.5,.,.,11.0,.,
Fc1ccc(CCNc2ncnc3[nH]ncc23)cc1,-0.8,-1.3,3.4,5.7,.,-7.6,.,
O=C(O)CC(NCc1ccco1)C(=O)OCCc1ccccc1 (centres undefined),6.2,-0.1,.,-6.1,-1.8,.,.,
Cc1ccc(CSc2nnc(-c3ccc(S(=O)(=O)N4CCCC4)cc3)o2)cc1,3.4,-0.2,.,6.7,.,.,.,
CN(C)CCCN1C(=O)c2cccc3cccc(c23)C1=O,102.1*,0.3,3.7,-1.0,-0.3,58.5*,-18.8%,RAD52 DNA ctr=i

# Screening results: PubChem BioAssay, Broad Institute
